According to ChEMBL document CHEMBL2396632 (Bioorg Med Chem Lett, 2013):
Values belong to the compound of their own block, whether it stands above or below them. Activity calls are given as the source filed them. No cut-off for these calls is given here.

Assays:
[1] = Vasoconstriction of human coronary artery; format: functional, tissue-based
[2] = tested on: Rattus norvegicus; assay: Toxicity in Sprague-Dawley rat assessed as nasal irritation at 75 mg/mL administered intranasally for 7 days; format: organism-based; conditions: in vivo, inhaled_or_intranasal, 168 h
Outline: (§1)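 Seven-day rat intranasal irritancy study. Dosing at 75 or 175 mg/mL, 12.5 µL/nostril in succinate buffer, giving total doses of 1.875 mg and 4.375 mg. Nasal cavity and respiratory epithelium were examined histologically.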

[3] = tested on: Rattus norvegicus; assay: Toxicity in Sprague-Dawley rat assessed as nasal irritation at 175 mg/mL administered intranasally for 7 days; format: organism-based; conditions: in vivo, inhaled_or_intranasal, 168 h; outline: as §1
[4] = target: T1, Calcitonin gene-related peptide type 1 receptor (Homo sapiens, UniProt O60894+Q16602); assay: Antagonist activity at human CGRP receptor
T1 sequence (Q16602 whole entry, one chain of several): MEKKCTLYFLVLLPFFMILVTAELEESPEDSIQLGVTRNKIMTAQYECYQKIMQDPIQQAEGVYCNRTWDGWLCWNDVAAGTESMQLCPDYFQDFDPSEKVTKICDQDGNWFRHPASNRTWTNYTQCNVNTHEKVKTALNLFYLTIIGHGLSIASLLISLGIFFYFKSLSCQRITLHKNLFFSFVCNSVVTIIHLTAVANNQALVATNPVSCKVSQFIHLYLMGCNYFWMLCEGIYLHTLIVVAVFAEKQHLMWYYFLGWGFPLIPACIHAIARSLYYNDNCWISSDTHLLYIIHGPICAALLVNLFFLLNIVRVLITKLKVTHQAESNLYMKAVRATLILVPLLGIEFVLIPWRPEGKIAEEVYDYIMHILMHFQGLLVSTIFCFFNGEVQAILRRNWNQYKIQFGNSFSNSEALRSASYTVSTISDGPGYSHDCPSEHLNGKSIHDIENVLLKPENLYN

[5] = organism: Homo sapiens; assay: Selectivity ratio for human CGRP receptor over amylin receptor-1 (unknown origin)
[6] = organism: Homo sapiens; assay: Selectivity ratio for human CGRP receptor over adrenomedullin receptor-1 (unknown origin)
[7] = target: T2, Cytochrome P450 3A4 (Homo sapiens, UniProt P08684); assay: Inhibition of CYP3A4 (unknown origin) expressed in baculovirus-infected insect cell microsomes assessed as benzoylresorufin conversion to resorufin metabolites after 45 mins by fluorescence assay; format: ADME, Microsome
T2 sequence (P08684 whole entry): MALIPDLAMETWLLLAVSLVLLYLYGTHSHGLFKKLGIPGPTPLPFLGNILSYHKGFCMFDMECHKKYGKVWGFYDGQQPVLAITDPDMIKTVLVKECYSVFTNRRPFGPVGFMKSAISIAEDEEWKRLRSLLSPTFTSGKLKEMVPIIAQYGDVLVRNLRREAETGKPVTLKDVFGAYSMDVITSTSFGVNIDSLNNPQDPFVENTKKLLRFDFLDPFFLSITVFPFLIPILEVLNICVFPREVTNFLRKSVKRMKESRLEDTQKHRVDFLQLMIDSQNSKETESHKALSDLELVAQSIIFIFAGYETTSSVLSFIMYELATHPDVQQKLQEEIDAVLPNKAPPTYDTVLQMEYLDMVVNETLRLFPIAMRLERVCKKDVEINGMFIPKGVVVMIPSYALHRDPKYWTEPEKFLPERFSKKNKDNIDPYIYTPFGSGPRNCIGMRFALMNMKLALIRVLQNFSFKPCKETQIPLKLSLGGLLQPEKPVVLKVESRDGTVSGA

[8] = Chemical degradation in succinate buffer at 40 mg/mL after 3 months at pH 6
[9] = Permeability from basolateral to apical side of human Caco2 cells; format: ADME, cell-based; conditions: Caco-2, read-out: permeability
[10] = tested on: Callithrix jacchus; assay: Inhibition of human alphaCGRP-induced increase in facial blood flow in marmoset at 0.03 mg/kg, sc administered 30 mins after human alphaCGRP-challenge measured 105 mins post-dose by laser Doppler flowmetric analysis relative to control; format: functional; conditions: route subcutaneous
Outline: (§2)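 Anesthetized marmosets received four IV hαCGRP challenges (10 μg/kg) at 45 min intervals (-30, 15, 60, 105 min) to raise facial blood flow, monitored by laser Doppler. Antagonist given SC at 0 min. The first challenge is the pre-dose vehicle baseline, and inhibition at each post-dose challenge is expressed against it.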

[11] = Plasma concentration in marmoset at 0.03 mg/kg, sc measured 15 to 105 mins post-dose; format: ADME, organism-based, Callithrix jacchus; design: dose 0.03 mg/kg, route subcutaneous; conditions: in vivo
Outline: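 Total plasma levels were measured in anesthetized marmosets given the antagonist SC at 0 min, sampled over the 15–105 min post-dose period. The animals also received repeated IV hαCGRP (10 μg/kg) challenges for the facial blood flow model.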

[12] = tested on: Rattus norvegicus; assay: Toxicity in Sprague-Dawley rat assessed as inflammation of olfactory epithelium at 175 mg/mL administered intranasally for 7 days; format: organism-based; conditions: in vivo, inhaled_or_intranasal, 168 h; outline: as §1
[13] = Subcutaneous bioavailability in sc dosed Sprague-Dawley rat; conditions: in vivo
[14] = target: T2, Cytochrome P450 3A4; assay: Inhibition of CYP3A4 (unknown origin) expressed in baculovirus-infected insect cell microsomes assessed as 7-benzyloxy-4-trifluoromethylcoumarin conversion to 7-hydroxy-4-trifluoromethylcoumarin after 20 mins by fluorescence assay; format: ADME, Microsome
[15] = Fraction unbound in human plasma; format: ADME, cell-free
[16] = Oral bioavailability in intranasally dosed New Zealand White rabbit at 10 mg/mL; format: ADME, organism-based, Oryctolagus cuniculus; conditions: in vivo, other: intranasal
Outline: (§3)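 Intranasal dosing in rabbit with 10 to 100 mg/mL dosing solutions, then plasma sampling from 5 min to 24 h. Reported values are Cmax, Tmax, and absolute bioavailability for each dosing-solution concentration.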

[17] = Cmax in intranasally dosed New Zealand White rabbit; format: ADME, organism-based, Oryctolagus cuniculus; design: route nasal; conditions: in vivo, inhaled or intranasal; outline: as §3
[18] = organism: Homo sapiens; assay: Selectivity ratio for human CGRP receptor over human calcitonin receptor
[19] = Oral bioavailability in intranasally dosed New Zealand White rabbit at 100 mg/mL; format: ADME, organism-based, Oryctolagus cuniculus; conditions: in vivo, other: intranasal; outline: as §3
[20] = Permeability from apical to basolateral side of human Caco2 cells; format: ADME, cell-based; conditions: Caco-2, read-out: permeability
[21] = target: T3, hERG (Homo sapiens, UniProt Q12809); assay: Inhibition of human ERG at 10 uM relative to control
T3 sequence (Q12809 whole entry): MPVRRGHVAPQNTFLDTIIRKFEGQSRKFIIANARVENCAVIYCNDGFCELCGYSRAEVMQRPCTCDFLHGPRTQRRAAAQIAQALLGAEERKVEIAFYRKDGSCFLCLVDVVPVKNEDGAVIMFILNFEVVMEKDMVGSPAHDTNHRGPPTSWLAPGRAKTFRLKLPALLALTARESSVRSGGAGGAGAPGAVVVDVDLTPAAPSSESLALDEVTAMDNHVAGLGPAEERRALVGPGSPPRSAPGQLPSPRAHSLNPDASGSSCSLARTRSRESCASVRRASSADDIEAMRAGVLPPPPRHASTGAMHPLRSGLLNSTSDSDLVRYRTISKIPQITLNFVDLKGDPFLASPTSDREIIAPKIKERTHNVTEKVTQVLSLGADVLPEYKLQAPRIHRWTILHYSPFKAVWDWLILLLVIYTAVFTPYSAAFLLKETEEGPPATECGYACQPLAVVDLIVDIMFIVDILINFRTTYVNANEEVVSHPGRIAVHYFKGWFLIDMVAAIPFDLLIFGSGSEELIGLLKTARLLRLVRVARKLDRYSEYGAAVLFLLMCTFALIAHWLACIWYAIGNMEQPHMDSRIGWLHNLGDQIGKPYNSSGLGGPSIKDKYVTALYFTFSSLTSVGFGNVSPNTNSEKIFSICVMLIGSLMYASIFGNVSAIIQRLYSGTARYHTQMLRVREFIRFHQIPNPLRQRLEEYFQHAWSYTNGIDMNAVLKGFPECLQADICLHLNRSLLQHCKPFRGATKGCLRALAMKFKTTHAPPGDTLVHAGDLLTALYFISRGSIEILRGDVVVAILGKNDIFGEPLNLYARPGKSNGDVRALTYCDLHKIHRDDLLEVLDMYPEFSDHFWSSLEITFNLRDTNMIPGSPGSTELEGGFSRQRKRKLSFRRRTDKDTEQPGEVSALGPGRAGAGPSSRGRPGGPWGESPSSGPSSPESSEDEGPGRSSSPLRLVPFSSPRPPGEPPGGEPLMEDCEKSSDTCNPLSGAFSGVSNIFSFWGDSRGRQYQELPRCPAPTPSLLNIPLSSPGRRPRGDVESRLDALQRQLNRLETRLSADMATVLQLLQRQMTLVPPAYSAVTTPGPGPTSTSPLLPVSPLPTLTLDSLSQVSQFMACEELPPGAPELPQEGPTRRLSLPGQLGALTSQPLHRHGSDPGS

[22] = Aqueous solubility of the compound; format: physicochemical; conditions: buffer
Outline: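 Aqueous solubility of crystalline material, determined at pH 8.5 and at lower pH.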

[23] = Toxicity in sc dosed Sprague-Dawley rat after 10 days; format: organism-based; conditions: in vivo
Outline: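 Rats were dosed subcutaneously once daily for 10 days at 0.3, 3, 10 and 30 mg/kg/day and assessed for tolerability and signs of systemic toxicity.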

[24] = Tmax in intranasally dosed New Zealand White rabbit; format: ADME, organism-based, Oryctolagus cuniculus; conditions: in vivo, inhaled or intranasal; outline: as §3
[25] = tested on: Rattus norvegicus; assay: Toxicity in Sprague-Dawley rat assessed as erosion of olfactory epithelium at 175 mg/mL administered intranasally for 7 days; format: organism-based; conditions: in vivo, inhaled_or_intranasal, 168 h; outline: as §1
[26] = target: T4, Cytochrome P450 1A2 (Homo sapiens, UniProt P05177); assay: Inhibition of CYP1A2 (unknown origin) expressed in baculovirus-infected insect cell microsomes assessed as 3-cyano-7-ethoxycoumarin conversion to 7-hydroxy-3-cyanocoumarin after 45 mins by fluorescence assay; format: ADME, Microsome
T4 sequence (P05177 whole entry): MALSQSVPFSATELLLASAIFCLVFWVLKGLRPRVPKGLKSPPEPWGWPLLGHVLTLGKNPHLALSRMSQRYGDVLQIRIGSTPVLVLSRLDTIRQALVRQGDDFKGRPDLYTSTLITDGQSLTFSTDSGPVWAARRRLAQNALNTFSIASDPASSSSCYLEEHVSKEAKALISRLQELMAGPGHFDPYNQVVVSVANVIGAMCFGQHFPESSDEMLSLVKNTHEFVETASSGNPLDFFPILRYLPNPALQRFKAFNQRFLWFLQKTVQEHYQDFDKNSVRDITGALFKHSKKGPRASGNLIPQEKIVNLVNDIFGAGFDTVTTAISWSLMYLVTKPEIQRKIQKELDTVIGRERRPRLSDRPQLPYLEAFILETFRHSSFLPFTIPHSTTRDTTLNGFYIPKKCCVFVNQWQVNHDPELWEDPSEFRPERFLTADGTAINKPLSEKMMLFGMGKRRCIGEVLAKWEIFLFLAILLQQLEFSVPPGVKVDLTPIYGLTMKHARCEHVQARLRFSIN

[27] = target: T1, Calcitonin gene-related peptide type 1 receptor; assay: (§4) Displacement of [125I]-CGRP from CGRP receptor in human SK-N-MC cell membranes after 2 hrs by scintillation counting analysis
[28] = target: Calcitonin gene-related peptide type 1 receptor (Homo sapiens) (UniProt Q16602); assay: as §4
Calcitonin gene-related peptide type 1 receptor (Homo sapiens), sequence (Q16602 whole entry): as the sequence (Q16602 whole entry, one chain of several) above

[29] = target: T3, hERG; assay: Inhibition of human ERG at 30 uM relative to control
[30] = tested on: Callithrix jacchus; assay: Inhibition of human alphaCGRP-induced increase in facial blood flow in marmoset at 0.03 mg/kg, sc administered 30 mins after human alphaCGRP-challenge measured 15 mins post-dose by laser Doppler flowmetric analysis relative to control; format: functional; conditions: route subcutaneous; outline: as §2
[31] = organism: Homo sapiens; assay: Selectivity ratio for human CGRP receptor over amylin receptor-3 (unknown origin)
[32] = Reversal of CGRP-induced dilation of human intracranial arterial rings assessed as rightward shift of concentration-response curve after 30 mins by Schild plot analysis; format: functional; conditions: 0.5 h
[33] = Oral bioavailability in mouse; format: ADME, organism-based; conditions: in vivo
[34] = organism: Homo sapiens; assay: Selectivity ratio for human CGRP receptor over adrenomedullin receptor-2 (unknown origin)
[35] = tested on: Rattus norvegicus; assay: Toxicity in Sprague-Dawley rat assessed as lesions in respiratory epithelium at => 75 mg/mL administered intranasally for 7 days; format: organism-based; conditions: in vivo, inhaled_or_intranasal, 168 h; outline: as §1
[36] = tested on: Rattus norvegicus; assay: Toxicity in Sprague-Dawley rat assessed as single cell necrosis of respiratory epithelium at 175 mg/mL administered intranasally for 7 days; format: organism-based; conditions: in vivo, inhaled_or_intranasal, 168 h; outline: as §1
[37] = target: Cytochrome P450 2C19 (Homo sapiens, UniProt P33261); assay: Inhibition of CYP2C19 (unknown origin) expressed in baculovirus-infected insect cell microsomes assessed as 3-cyano-7-ethoxycoumarin conversion to 7-hydroxy-3-cyanocoumarin after 45 mins by fluorescence assay; format: ADME, Microsome
Cytochrome P450 2C19, sequence (P33261 whole entry): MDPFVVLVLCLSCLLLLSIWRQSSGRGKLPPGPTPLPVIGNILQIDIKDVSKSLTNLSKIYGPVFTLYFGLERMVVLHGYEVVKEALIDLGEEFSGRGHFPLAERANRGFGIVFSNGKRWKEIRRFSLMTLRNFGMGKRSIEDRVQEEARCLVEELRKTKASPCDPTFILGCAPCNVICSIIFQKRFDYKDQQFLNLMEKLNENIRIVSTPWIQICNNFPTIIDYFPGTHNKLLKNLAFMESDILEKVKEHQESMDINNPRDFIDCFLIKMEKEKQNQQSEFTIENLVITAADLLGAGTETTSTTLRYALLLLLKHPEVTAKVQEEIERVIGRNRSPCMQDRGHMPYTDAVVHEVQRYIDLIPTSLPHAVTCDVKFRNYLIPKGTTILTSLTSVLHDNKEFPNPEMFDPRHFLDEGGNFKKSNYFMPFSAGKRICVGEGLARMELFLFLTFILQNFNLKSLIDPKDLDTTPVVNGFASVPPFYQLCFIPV

[38] = target: Cytochrome P450 2C9 (Homo sapiens, UniProt P11712); assay: Inhibition of CYP2C9 (unknown origin) expressed in baculovirus-infected insect cell microsomes assessed as 7-methoxy-4-trifluoromethylcoumarin conversion to 7-hydroxy-4-trifluoromethylcoumarin after 45 mins by fluorescence assay; format: ADME, Microsome
Cytochrome P450 2C9, sequence (P11712 whole entry): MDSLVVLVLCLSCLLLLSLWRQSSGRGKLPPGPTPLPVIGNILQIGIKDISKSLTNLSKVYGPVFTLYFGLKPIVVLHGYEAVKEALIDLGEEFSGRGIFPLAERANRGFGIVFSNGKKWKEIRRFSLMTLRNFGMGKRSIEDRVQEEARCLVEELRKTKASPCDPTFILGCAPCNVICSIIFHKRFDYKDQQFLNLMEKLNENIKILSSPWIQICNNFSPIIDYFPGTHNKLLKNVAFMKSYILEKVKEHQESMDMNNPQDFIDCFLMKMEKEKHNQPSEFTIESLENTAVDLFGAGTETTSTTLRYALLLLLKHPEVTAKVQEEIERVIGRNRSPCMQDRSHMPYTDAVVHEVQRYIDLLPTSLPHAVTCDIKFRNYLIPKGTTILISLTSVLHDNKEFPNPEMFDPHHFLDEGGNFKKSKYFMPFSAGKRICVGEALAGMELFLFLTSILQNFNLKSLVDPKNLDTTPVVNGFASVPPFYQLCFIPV

[39] = tested on: Rattus norvegicus; assay: Toxicity in Sprague-Dawley rat assessed as neutrophilic inflammation of respiratory epithelium at 175 mg/mL administered intranasally for 7 days; format: organism-based; conditions: in vivo, inhaled_or_intranasal, 168 h; outline: as §1
[40] = Reversal of CGRP-induced dilation of human intracranial arterial rings; format: functional
Outline: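 Ex vivo reversal protocol: vessels fully dilated with CGRP, then cumulative addition of antagonist in a 3-point concentration-response. EC50 (concentration giving 50% reversal) estimated by best fit, n = 4 vessels per compound.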

[41] = target: Calcitonin gene-related peptide type 1 receptor (Homo sapiens) (UniProt Q16602); assay: Antagonist activity at CGRP receptor in human SK-N-MC cell membranes assessed as inhibition of CGRP-stimulated cAMP production; format: functional, cell-based
[42] = Permeability of the compound by PAMPA; format: ADME
[43] = Oral bioavailability in cynomolgus monkey; format: ADME, organism-based, Macaca fascicularis; conditions: in vivo
[44] = tested on: Callithrix jacchus; assay: Inhibition of human alphaCGRP-induced increase in facial blood flow in marmoset at 0.03 mg/kg, sc administered 30 mins after human alphaCGRP-challenge measured 60 mins post-dose by laser Doppler flowmetric analysis relative to control; format: functional; conditions: route subcutaneous; outline: as §2
[45] = target: Cytochrome P450 2D6 (Homo sapiens, UniProt P10635); assay: Inhibition of CYP2D6 (unknown origin) expressed in baculovirus-infected insect cell microsomes assessed as 3-[2-(N,N-diethyl-N-methylamino)ethyl]-7-methoxy-4-methylcoumarin conversion to 3-[2-(N,N-diethylamino)ethyl]-7-hydroxy-4-methylcoumarin after 45 mins by fluorescence assay; format: ADME, Microsome
Cytochrome P450 2D6, sequence (P10635 whole entry): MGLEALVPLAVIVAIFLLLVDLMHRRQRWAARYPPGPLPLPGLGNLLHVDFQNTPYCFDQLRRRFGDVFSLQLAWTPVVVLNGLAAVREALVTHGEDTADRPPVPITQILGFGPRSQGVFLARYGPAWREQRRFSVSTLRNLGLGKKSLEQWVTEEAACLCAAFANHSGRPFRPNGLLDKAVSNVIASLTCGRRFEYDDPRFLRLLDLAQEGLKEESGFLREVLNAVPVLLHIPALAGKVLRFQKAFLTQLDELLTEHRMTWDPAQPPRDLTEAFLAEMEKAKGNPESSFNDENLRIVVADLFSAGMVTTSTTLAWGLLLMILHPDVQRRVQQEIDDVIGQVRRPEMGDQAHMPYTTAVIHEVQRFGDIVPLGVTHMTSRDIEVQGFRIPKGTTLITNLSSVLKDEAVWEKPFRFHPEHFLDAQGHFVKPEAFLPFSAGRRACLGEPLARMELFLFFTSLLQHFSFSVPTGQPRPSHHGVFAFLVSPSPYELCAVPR

[46] = tested on: Rattus norvegicus; assay: Toxicity in Sprague-Dawley rat assessed as ulceration of olfactory epithelium at 175 mg/mL administered intranasally for 7 days; format: organism-based; conditions: in vivo, inhaled_or_intranasal, 168 h; outline: as §1
[47] = tested on: Rattus norvegicus; assay: Toxicity in Sprague-Dawley rat assessed as lesions in nasal olfactory epithelium at => 75 mg/mL administered intranasally for 7 days; format: organism-based; conditions: in vivo, inhaled_or_intranasal, 168 h; outline: as §1
[48] = Plasma concentration in intranasally dosed New Zealand White rabbit after 5 mins; format: ADME, organism-based, Oryctolagus cuniculus; conditions: inhaled or intranasal; outline: as §3
[49] = Vasoconstriction of human coronary artery up to 10 uM; format: functional, tissue-based

- EC50 [1]: 280 nM
Structure (SMILES): CNS(=O)(=O)Cc1ccc2[nH]cc(CCN(C)C)c2c1
- Activity [1]: Dose-dependent effect

Structure (SMILES): Cc1cc(C[C@@H](NC(=O)N2CCC(N3Cc4cccc(F)c4NC3=O)CC2)C(=O)N2CCC(N3CCCCC3)CC2)cc2cn[nH]c12
- Activity [2]: Toxic
- Activity [3]: Toxic

- Ki [4]: 0.021 nM
Structure (SMILES): O=C(CN1C(=O)C2(CCCC2)NC[C@H]1c1cc(F)cc(F)c1)Nc1ccc2c(c1)C[C@@]1(C2)C(=O)Nc2ncccc21 [MK3207]

Structure (SMILES): Cc1cc(C[C@@H](NC(=O)N2CCC(c3cc4ccccc4[nH]c3=O)CC2)C(=O)N2CCN(C3CCN(C)CC3)CC2)cc2cn[nH]c12 [ZAVEGEPANT]
- Selectivity ratio [5]: > 10000
- Selectivity ratio [6]: > 10000
- IC50 [7]: 24000 nM
- Degradation % at 2191.5 h, 40 mg/mL [8]: 0.3%
- Papp B→A [9]: 1.6 ×10⁻⁶ cm/s
- inhibition in vivo at 0.03 mg/kg [10]: 70%
- concentration [11]: 25 nM
- Activity [12]: Toxic
- bioavailability [13]: 82%
- IC50 [14]: > 40000 nM
- fraction unbound [15]: 0.37
- bioavailability [16]: 13%
- Cmax [17]: 120 nM
- Selectivity ratio [18]: > 10000
- bioavailability [19]: 30%
- Papp A→B [20]: 1.6 ×10⁻⁶ cm/s
- inhibition at 10 µM [21]: 9.5%
- solubility [22]: > 300 mg/mL
- Activity [2]: Non-toxic
- MTD at 240 h [23]: 30 mg/kg/day
- Tmax [24]: 15 min
- Activity [25]: Toxic
- IC50 [26]: > 40000 nM
- Ki [27]: 0.023 nM
- inhibition [28]: Dose-dependent effect
- inhibition at 30 µM [29]: 22%
- inhibition in vivo at 0.03 mg/kg [30]: 48%
- Selectivity ratio [31]: > 10000
- Kb [32]: 0.091 nM
- bioavailability [33]: 1.4%
- Selectivity ratio [34]: > 10000
- Activity [35]: Toxic
- Activity [36]: Toxic
- IC50 [37]: > 40000 nM
- IC50 [38]: > 40000 nM
- Activity [39]: Toxic
- EC50 [40]: 0.88 nM
- Kb [41]: 0.022 nM
- permeability [42]: impermeable
- Activity [3]: Non-toxic
- bioavailability [43]: 0.3%
- inhibition in vivo at 0.03 mg/kg [44]: 80%
- IC50 [45]: > 40000 nM
- Activity [46]: Toxic
- Activity [47]: Toxic
- concentration at 5 min [48]: > 10 nM
- Activity [49]: inactive
